Consider 34 compounds from ChEMBL document CHEMBL1137566 (J Med Chem, 2007).

The target of series [1] is Prothrombin (Homo sapiens, UniProt P00734). The series is described as follows: Inhibition of human thrombin.
For series [2], the target named is Trypsin (Homo sapiens, UniProt P07477+P07478+P35030). Nature of the series: Inhibition of human trypsin. In kind it is protein assay.
The target in series [3] is Coagulation factor X (Homo sapiens, UniProt P00742). Nature of the series: Binding affinity to human F10a.
Chain of Coagulation factor X (P00742 41-179 limits assumed): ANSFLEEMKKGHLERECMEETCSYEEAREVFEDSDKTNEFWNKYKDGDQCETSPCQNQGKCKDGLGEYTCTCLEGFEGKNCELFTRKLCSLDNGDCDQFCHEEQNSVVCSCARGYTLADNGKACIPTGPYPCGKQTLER
Chain of Coagulation factor X (P00742 235-488 limits assumed): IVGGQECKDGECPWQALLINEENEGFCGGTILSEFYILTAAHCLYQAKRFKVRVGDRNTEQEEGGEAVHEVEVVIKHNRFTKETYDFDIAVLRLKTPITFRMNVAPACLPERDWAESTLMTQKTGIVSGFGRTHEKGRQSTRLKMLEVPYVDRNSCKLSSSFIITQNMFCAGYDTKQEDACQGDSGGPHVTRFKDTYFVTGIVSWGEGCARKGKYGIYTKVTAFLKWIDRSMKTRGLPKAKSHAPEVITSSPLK
A short description of series [4]: Apparent permeability across Caco-2 cells. In kind it is ADME, cell-based. Particulars: human.
Series [5] in a line: Half life in dog at 0.2 mg/kg, po. On the set-up: dose 0.2 mg/kg, route oral. To be noted: in vivo. Format: ADME, organism-based, Canis lupus familiaris. Summed up:
(§1)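 Dog pharmacokinetics from cassette (N-in-one) dosing of compounds as TFA salts: 0.4 mg/kg iv and 0.2 mg/kg po, n = 2 animals.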

A short description of series [6]: Volume of distribution at steady state in dog at 0.4 mg/kg, iv and 0.2 mg/kg, po. In kind it is ADME, organism-based, Canis lupus familiaris. To be noted: in vivo, read-out: Vdss. An outline of the steps: as §1
A short description of series [7]: Oral bioavailability in dog at 0.2 mg/kg, po. In kind it is ADME, organism-based, Canis lupus familiaris. Particulars: in vivo. Summed up:
as §1

Series [8] in a line: Clearance in dog at 0.4 mg/kg, iv and 0.2 mg/kg, po. In kind it is ADME, organism-based, Canis lupus familiaris. Particulars: in vivo. Summed up:
as §1

The species named for series [9] is Oryctolagus cuniculus. The series is described as follows: Inhibition of thrombus formation in rabbit arteriovenous shunt thrombosis model. Format: functional, organism-based.
Series [10] in a line: Half life in human liver microsomes. Format: ADME, Microsome.

`COc1ccc(-n2nc(C#N)c3c2C(=O)N(c2ccc(-c4ccccc4CN4CC[C@@H](O)C4)cc2)CC3)cc1`: the Ki in [1] is 100 nM; in [2], over 3000 nM; in series [3], 0.33 nM.
With `COc1ccc(-n2nc(C(F)(F)F)c3c2C(=O)N(c2ccc(N(C)C)cc2)CC3)cc1`, the results for the Ki in series [1] and in series [3] were over 13400 nM and 6 nM, respectively.
As to `CCN(CC)Cc1ccccc1-c1ccc(N2CCc3c(C(N)=O)nn(-c4ccc(OC)cc4)c3C2=O)cc1`, in [4], the Papp came out at 2.3 ×10⁻⁶ cm/s. The half-life in [5] was 3.7 h. Besides, in series [3], affinity was put at a Ki of 0.08 nM. Also, the Vd in series [6] worked out at 6.5 L/kg. Further, the bioavailability in series [7] came out at 20%. Further, the clearance in series [8] was 40 mL/min/kg.
As for `CNCc1ccccc1-c1ccc(N2CCc3c(C(N)=O)nn(-c4ccc(OC)cc4)c3C2=O)cc1`, in series [4], the Papp is 1.7 ×10⁻⁶ cm/s. The values for the half-life in [5] and in series [10] were 7.3 h and over 1.67 h, respectively. Besides, affinity in [3] was put at a Ki of 0.14 nM. For the same compound, the IC50 in [9] amounted to 445 nM. Further, in series [6], the Vd stood at 7.4 L/kg. In [7], this compound came in with a bioavailability of 56%. For the same compound, in [8], the clearance was 21.7 mL/min/kg.
In the case of `COc1ccc(-n2nc(C(N)=O)c3c2C(=O)N(c2ccc(-c4ccccc4CN4CC[C@@H](O)C4)cc2)CC3)cc1`, the Ki in series [1] was 140 nM; in series [2], over 3000 nM; in series [3], 0.07 nM. For the same compound, the Papp in [4] amounted to 2.3 ×10⁻⁶ cm/s. Also, the half-life in series [5] is 5.6 h. This compound also registered an IC50 in series [9] of 120 nM. Further, the Vd in series [6] was 1.6 L/kg. The compound further came in with a bioavailability in [7] of 100%. The compound further had a clearance in series [8] of 5.33 mL/min/kg.
With `COc1ccc(-n2nc(C(F)(F)F)c3c2C(=O)N(c2ccc(-c4ccccc4CN4CC[C@@H](O)C4)cc2)CC3)cc1`, the figures for the Ki in series [1], in series [2] and in [3] were 330 nM, over 3000 nM and 0.18 nM, respectively.
For `COc1ccc(-n2nc(NC(=O)OC(C)(C)C)c3c2C(=O)N(c2ccc(-c4ccccc4CN4CC[C@@H](O)C4)cc2)CC3)cc1`, in that order: 4600 nM, over 3000 nM and 9.6 nM.
On the same counts, the results for `CNC(=O)c1nn(-c2ccc(OC)cc2)c2c1CCN(c1ccc(-c3ccccc3CN3CC[C@@H](O)C3)cc1)C2=O` are 7000 nM, over 3000 nM and 4.8 nM.
Take `COc1ccc(-n2nc(-c3nnn[nH]3)c3c2C(=O)N(c2ccc(-c4ccccc4CN4CC[C@@H](O)C4)cc2)CC3)cc1`: the Ki in series [1] was 12000 nM; in series [2], over 3000 nM; in series [3] it was 0.63 nM.
Turning to `COc1ccc(-n2nc(Cn3ccnn3)c3c2C(=O)N(c2ccc(-c4ccccc4CN4CC[C@@H](O)C4)cc2)CC3)cc1`, the Ki is 12000 nM in series [1], over 3000 nM in series [2] and 0.67 nM in series [3]. The Papp in series [4] stood at 1.6 ×10⁻⁶ cm/s. In [5], this compound showed a half-life of 2.8 h. Besides, the Vd in series [6] stood at 4.9 L/kg. Moreover, the bioavailability in [7] is 24%. For the same compound, the clearance in series [8] was 41.2 mL/min/kg.
With `COc1ccc(-n2nc(C(F)(F)F)c3c2C(=O)N(c2ccc(N4CCCCCC4=O)cc2)CC3)cc1`, the Ki in [1] was found to be 3300 nM; in [3], 0.47 nM.
Take `COc1ccc(-n2nc(C(N)=O)c3c2C(=O)N(c2ccc(-c4ccccc4CN(C)C)cc2)CC3)cc1`: the Papp in series [4] came out at 2.3 ×10⁻⁶ cm/s. Moreover, the half-life in [5] was 3.6 h. The same compound gave a Ki in series [3] of 0.24 nM. For the same compound, the IC50 in series [9] was found to be 175 nM. In series [6], the Vd turned out to be 6.1 L/kg. This compound had a bioavailability in series [7] of 56%. For the same compound, the clearance in series [8] was 33.3 mL/min/kg.
With `COc1ccc(-n2nc(C(=O)N(C)C)c3c2C(=O)N(c2ccc(-c4ccccc4CN4CC[C@@H](O)C4)cc2)CC3)cc1`, the Ki in series [1] is 11000 nM; in series [2] it was over 3000 nM; in series [3], 1.7 nM.
Turning to `COc1ccc(-n2nc(C(N)=O)c3c2C(=O)N(c2ccc(-c4ccccc4CN4CCCC4)cc2)CC3)cc1`, the Papp in series [4] is 3.5 ×10⁻⁶ cm/s. Also, the half-life in [5] is 3.5 h. For the same compound, the Ki in series [3] came to 0.3 nM. Moreover, in series [6], the Vd is 5.6 L/kg. Moreover, the bioavailability in [7] is 53%. The compound also showed a clearance in [8] of 25 mL/min/kg.
Regarding `COc1ccc(-n2nc(C(N)=O)c3c2C(=O)N(c2ccc(-c4ccccc4CN(CCO)CCO)cc2)CC3)cc1`, in series [4], the Papp stood at 0.9 ×10⁻⁶ cm/s. Further, in [5], the half-life is 1.8 h. The affinity in series [3] corresponds to a Ki of 0.36 nM. The Vd in series [6] worked out at 1.09 L/kg. In addition, the bioavailability in series [7] stood at 15%. For the same compound, in [8], the clearance was 8.33 mL/min/kg.
Take `CCOC(=O)c1nn(-c2ccc(OC)cc2)c2c1CCN(c1ccc(-c3ccccc3CN3CC[C@@H](O)C3)cc1)C2=O`: the Ki in series [1] is 980 nM; in series [2], over 3000 nM; in [3], 3.9 nM.
On to `COc1ccc(-n2nc(Cn3ncnn3)c3c2C(=O)N(c2ccc(-c4ccccc4CN4CC[C@@H](O)C4)cc2)CC3)cc1`, for which the figures for the Ki in series [1], in series [2] and in series [3] were 1000 nM, over 3000 nM and 1.1 nM, respectively.
For the compound `COc1ccc(-n2nc(C(F)(F)F)c3c2C(=O)N(c2ccc(N(C)C(C)=O)cc2)CC3)cc1`, the values for the Ki in series [1] and in series [3] were over 6300 nM and 0.5 nM, respectively.
On to `COc1ccc(-n2nc(N)c3c2C(=O)N(c2ccc(-c4ccccc4CN4CC[C@@H](O)C4)cc2)CC3)cc1`, for which the figures for the Ki in series [1], in series [2] and in series [3] were 9400 nM, over 3000 nM and 6.7 nM, respectively.
For `COc1ccc(-n2nc(N(C)C)c3c2C(=O)N(c2ccc(-c4ccccc4CN4CC[C@@H](O)C4)cc2)CC3)cc1`, in that order: 1800 nM, over 3000 nM and 0.31 nM.
For `COc1ccc(-n2nc(Cn3cnnn3)c3c2C(=O)N(c2ccc(-c4ccccc4CN4CC[C@@H](O)C4)cc2)CC3)cc1`, the Ki in [1] is 970 nM; in [2], over 3000 nM; in series [3], 0.85 nM. For the same compound, the Papp in series [4] was found to be 0.9 ×10⁻⁶ cm/s. This compound also gave a half-life in series [5] of 1.8 h. Also, the Vd in [6] came to 3.7 L/kg. Moreover, in series [7], the bioavailability came to 7%. Moreover, the clearance in series [8] is 43 mL/min/kg.
With `COc1ccc(-n2nc(C(F)(F)F)c3c2C(=O)N(c2ccc(N)cc2)CC3)cc1`, the Ki in [1] was over 6300 nM.
With `COc1ccc(-n2nc(Cn3cncn3)c3c2C(=O)N(c2ccc(-c4ccccc4CN4CC[C@@H](O)C4)cc2)CC3)cc1`, the values for the Ki in series [1], in series [2] and in series [3] were 1900 nM, over 3000 nM and 0.25 nM, respectively.
On to `COc1ccc(-n2nc(S(C)(=O)=O)c3c2C(=O)N(c2ccc(-c4ccccc4CN4CC[C@@H](O)C4)cc2)CC3)cc1`, for which the Ki in [1] is 180 nM; in series [2], over 3000 nM; in [3], 0.25 nM.
Take `CNc1nn(-c2ccc(OC)cc2)c2c1CCN(c1ccc(-c3ccccc3CN3CC[C@@H](O)C3)cc1)C2=O`: the Ki is 4800 nM in series [1], over 3000 nM in series [2] and 1.7 nM in series [3].
`COc1ccc(-n2nc(C(F)(F)F)c3c2C(=O)N(c2ccc(N4CCCCC4=O)cc2)CC3)cc1`: the Ki in series [1] was determined as 4400 nM; in series [3], 0.23 nM.
In the case of `COc1ccc(-n2nc(N(C)C(=O)OC(C)(C)C)c3c2C(=O)N(c2ccc(-c4ccccc4CN4CC[C@@H](O)C4)cc2)CC3)cc1`, the Ki in series [1] is 950 nM; in [2], over 3000 nM; in [3] it was 2 nM.
Consider `COc1ccc(-n2nc(C(N)=O)c3c2C(=O)N(c2ccc(-c4ccccc4CN)cc2)CC3)cc1`, for which the Papp in [4] worked out at 1.2 ×10⁻⁶ cm/s. For the same compound, the inhibition constant Ki in [3] came out at 0.97 nM.
As to `COc1ccc(-n2nc(C(F)(F)F)c3c2C(=O)N(c2ccc(N4CCCCC4)cc2)CC3)cc1`, the figures for the Ki in series [1] and in series [3] were 3900 nM and 2.1 nM, respectively.
In the case of `COc1ccc(-n2nc(C(F)(F)F)c3c2C(=O)N(c2ccc(NC(C)=O)cc2)CC3)cc1`, the Ki is over 6300 nM in series [1] and 180 nM in series [3].
Consider `COc1ccc(-n2nc(C(N)=O)c3c2C(=O)N(c2ccc(-c4ccccc4CN4CCC(O)CC4)cc2)CC3)cc1`, for which the Papp in [4] came to 4.9 ×10⁻⁶ cm/s. Moreover, the half-life in series [5] was 4.3 h. The same compound gave a Ki in [3] of 0.29 nM. The compound also yielded an IC50 in series [9] of 180 nM. The Vd in series [6] was 0.99 L/kg. The compound further had a bioavailability in [7] of 55%. This compound also had a clearance in series [8] of 1.67 mL/min/kg.
`COc1ccc(-n2nc(Cn3nccn3)c3c2C(=O)N(c2ccc(-c4ccccc4CN4CC[C@@H](O)C4)cc2)CC3)cc1`: the Ki is 980 nM in series [1], over 3000 nM in series [2] and 0.48 nM in [3].
On the same counts, the results for `COc1ccc(-n2nc(C(=O)O)c3c2C(=O)N(c2ccc(-c4ccccc4CN4CC[C@@H](O)C4)cc2)CC3)cc1` are over 20000 nM, over 3000 nM and 7.6 nM.
Consider `CNc1ccc(N2CCc3c(C(F)(F)F)nn(-c4ccc(OC)cc4)c3C2=O)cc1`, for which the Ki in [1] is over 6300 nM; in series [3], 610 nM.
